Consider twelve compounds from PMC9463105 (Chemmedchem, 2022).

What is called viability is a per cent measure of how many cells are alive, often set against a control. One may read the inhibition as the drop in the measured response relative to a control, in per cent. A word on the CC50: it is the concentration at which the toxic effect on the cells reaches its halfway point. By IC50 is commonly meant the concentration at which inhibition is half-maximal. The low end stands for greater potency in that assay, the high end for weaker potency in that assay.

One data set is described as follows: Cell viability assay. It is filed as cell-based. The settings on record: human, HFF cells; for viability at 7 days, 10 µM: Cell‐based assays [at 10 μM] Cell viability %, triplicate, mean.
The next data set has as its target T1, HCMV pUL89‐C (Human cytomegalovirus, UniProt P16732).
T1 sequence (P16732 418-674 limits assumed): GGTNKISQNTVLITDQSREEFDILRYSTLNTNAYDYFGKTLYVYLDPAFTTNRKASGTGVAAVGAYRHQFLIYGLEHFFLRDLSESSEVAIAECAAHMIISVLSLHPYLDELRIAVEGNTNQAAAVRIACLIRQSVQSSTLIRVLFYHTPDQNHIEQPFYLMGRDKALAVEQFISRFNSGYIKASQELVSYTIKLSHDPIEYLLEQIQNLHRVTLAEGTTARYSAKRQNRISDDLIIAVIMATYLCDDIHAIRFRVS
The data set can be described thus: In vitro pUL89‐C endonuclease assay. Conditions: for inhibition at 10 µM: read-out: Nuclease inhibition % at 10 μM; for IC50: IC50, dose response, duplicate. It is filed as biochemical.

The next data set deals with T2, pUL89‐C (Human cytomegalovirus, UniProt P16732).
T2 sequence (P16732 418-674 limits assumed): T1 sequence (P16732 418-674 limits assumed)
As to the kind of experiment: pUL89‐C thermal shift assay. The data set is classed as binding, Human cytomegalovirus (HCMV). The settings on record: 20 μM compound, compared to DMSO control. Summed up:
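pUL89-C was expressed in E. coli and Ni-purified via a C-terminal His tag. Test compound (20 μM) was incubated with 4 μg of this protein in 5 mM MnCl2, 30 mM Tris pH 8, 50 mM NaCl for 25 min at room temperature, with 1% DMSO final. Sypro Orange was the dye. ΔTm is the mean derivative Tm vs DMSO vehicle, triplicates, with at least two independent determinations.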

The next data set relates to HCMV ADCREGFP virus. As to the kind of experiment: HCMV replication assay. The settings on record: HFF cells, triplicate, mean. The data set is classed as cell-based, Human cytomegalovirus (HCMV).

As to `O=C(NCc1ccc(F)c(Cl)c1)c1nc(Cl)c2cccnc2c1O` [Compound 15c], the viability at 7 days, 10 µM in “Cell viability assay” worked out at 100 ± 5.7%. Besides, the inhibition at 10 µM at HCMV pUL89‐C turned out to be 15 ± 2%.
The compound `Nc1nc(O)c2ncn(COC(CO)CO)c2n1` [Compound 1, ganciclovir, reference compound] yielded a CC50 at 7 days in “Cell viability assay” above 50 µM.
For `O=C(NCc1ccc(F)cc1)c1nc(-c2cccc(Cl)c2)c2cccnc2c1O` [Compound 16e], the viability at 7 days, 10 µM in “Cell viability assay” is at most 70%. Moreover, on HCMV pUL89‐C, the inhibition at 10 µM was 8.2 ± 1.9%.
In the data set “Cell viability assay”, `COc1cccc(-c2nc(C(=O)NCc3ccc(C)cc3)c(O)c3ncccc23)c1` [Compound 16b] had a CC50 at 7 days above 60 µM and a viability at 7 days, 10 µM of 76 ± 1.7%. In addition, on HCMV pUL89‐C, the IC50 was 24 ± 5.4 µM and the inhibition at 10 µM was 52 ± 3.6%.
In turn, `O=C(NCc1ccc(F)cc1)c1nc(-c2ccccc2F)c2cccnc2c1O` [Compound 16d] returned a viability at 7 days, 10 µM in the data set “Cell viability assay” of at most 70%. For the same compound, on HCMV pUL89‐C, the inhibition at 10 µM came out at 17 ± 8.7%.
In the case of `Cc1ccc(CNC(=O)c2nc(-c3ccccc3)c3cccnc3c2O)cc1` [Compound 16a], the “ΔTm (thermal shift)” value on pUL89‐C was above 0. In “Cell viability assay”, this compound displayed a CC50 at 7 days above 100 µM and a viability at 7 days, 10 µM of 99 ± 2.6%. For the same compound, the inhibition at 10 µM on HCMV pUL89‐C was 71 ± 2.4%.
The compound `COC(=O)c1nc(Cl)c2cccnc2c1O` [Compound 13] registered a viability at 7 days, 10 µM in “Cell viability assay” of 96 ± 1%. In addition, the inhibition at 10 µM on HCMV pUL89‐C came to 16 ± 2.5%.
In the case of `O=C(O)c1nc(-c2ccc(C(F)(F)F)cc2)c2cccnc2c1O` [Compound 14], the viability at 7 days, 10 µM in the data set “Cell viability assay” was determined as 97 ± 0.9%. For the same compound, the inhibition at 10 µM on HCMV pUL89‐C was found to be 19 ± 0.1%.
In the case of `COCCNC(=O)c1nc(Cl)c2cccnc2c1O` [Compound 15f], the “Cell‐based assays [at 10 μM] Inhibition %” value in the data set on HCMV ADCREGFP virus is on record as “insignificant”. Also, in “Cell viability assay”, the viability at 7 days, 10 µM turned out to be 96 ± 2.1%. Further, at HCMV pUL89‐C, the IC50 was 5.7 ± 0.39 µM and the inhibition at 10 µM turned out to be 51 ± 14%.
As for `O=C(NCc1ccc(Cl)c(Cl)c1)c1nc(Cl)c2cccnc2c1O` [Compound 15b], in the data set “Cell viability assay”, the 50% cytotoxic concentration (CC50) at 7 days is above 50 µM and the viability at 7 days, 10 µM amounted to 95 ± 1%. On HCMV pUL89‐C, 13 ± 3.8 µM corresponded to half-maximal inhibition (IC50) and the inhibition at 10 µM came to 33 ± 5.3%.
`Cc1ccc(CNC(=O)c2nc(Cl)c3cccnc3c2O)cc1` [Compound 15d]: the “ΔTm (thermal shift)” value on pUL89‐C is listed as above 0. In the data set “Cell viability assay”, this compound returned a half-maximal cytotoxic concentration (CC50) at 7 days above 50 µM and a viability at 7 days, 10 µM of 96 ± 1.5%. Also, on HCMV pUL89‐C, the inhibition at 10 µM is 66 ± 13%.
With `O=C(NCc1ccc(F)cc1)c1nc(Cl)c2cccnc2c1O` [Compound 15a], on pUL89‐C, the “ΔTm (thermal shift)” value is listed as above 0. In “Cell viability assay”, this compound had a CC50 at 7 days of 60 ± 2.4 µM and a viability at 7 days, 10 µM of 97 ± 2.3%. At HCMV pUL89‐C, the IC50 was determined as 4.3 ± 1.2 µM and the inhibition at 10 µM amounted to 49 ± 4.7%.
